Results taken from ChEMBL document CHEMBL1143122, “Novel analogs of D-e-MAPP and B13. Part 1: synthesis and evaluation as potential anticancer agents” (Bioorg Med Chem, 2008).

Experiments:
U-251 = assay: Antiproliferative activity against human U251 cells after 48 hrs; format: functional; details: U-251, 48 h
How it was run: (§1)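 NCI 60-cell-line screen. Lines grown in RPMI 1640 with 5% fetal bovine serum and 2 mM L-glutamine, plated at 5,000–40,000 cells/well according to doubling time, left 24 h at 37 °C in 5% CO2. Drug stocks in DMSO at 400-fold the top final concentration. Five 10-fold dilutions, 10−4 to 10−8 M, incubated 48 h. Growth read spectrophotometrically as net protein; GI50 taken as 50% reduction.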

SK-MEL-5 = assay: Antiproliferative activity against human SKMEL5 cells after 48 hrs; format: functional; details: SK-MEL-5, 48 h
How it was run: (§2)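 NCI 60-cell screen. Cells were grown in RPMI 1640 with 5% FBS and 2 mM L-glutamine, then plated at 5,000–40,000 cells/well according to doubling time and preincubated for 24 h at 37 °C in 5% CO2. Compounds were dissolved in DMSO at 400× the top final concentration and tested at five 10-fold dilutions from 10−4 to 10−8 M for 48 h. Growth was read spectrophotometrically; GI50 is 50% net protein reduction.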

IGROV-1 = assay: Antiproliferative activity against human IGROV1 cells after 48 hrs; format: functional; details: IGROV-1, 48 h; how it was run: as §2
SK-OV-3 = assay: Antiproliferative activity against human SKOV3 cells after 48 hrs; format: functional; details: SK-OV-3, 48 h; how it was run: as §2
786-0 = assay: Antiproliferative activity against human 786-0 cells after 48 hrs; format: functional; details: 786-0, 48 h; how it was run: as §2
CAKI-1 = assay: Antiproliferative activity against human CAKI1 cells after 48 hrs; format: functional; details: CAKI-1, 48 h; how it was run: as §2
SN12C = assay: Antiproliferative activity against human SN12C cells after 48 hrs; format: functional; how it was run: as §2
TK-10 = assay: Antiproliferative activity against human TK10 cells after 48 hrs; format: functional; details: TK-10, 48 h; how it was run: as §1
UO-31 = assay: Antiproliferative activity against human UO31 cells after 48 hrs; format: functional; details: UO-31, 48 h; how it was run: as §1
PC-3 = assay: Antiproliferative activity against human PC3 cells after 48 hrs; format: functional; details: PC-3, 48 h; how it was run: as §2
DU-145 = assay: Antiproliferative activity against human DU145 cells after 48 hrs; format: functional; details: DU-145, 48 h; how it was run: as §2
[1] = Antiproliferative activity against human NCI-ADR-RES cells after 48 hrs; format: functional; how it was run: as §2
Hs-578T = assay: Antiproliferative activity against human HS578T cells after 48 hrs; format: functional; how it was run: as §2
BT-549 = assay: Antiproliferative activity against human BT549 cells after 48 hrs; format: functional; details: BT-549, 48 h; how it was run: as §2
T47D = assay: Antiproliferative activity against human T47D cells after 48 hrs; format: functional; how it was run: as §1
HOP-62 = assay: Antiproliferative activity against human HOP62 cells after 48 hrs; format: functional; details: HOP-62, 48 h; how it was run: as §2
NCI-H226 = assay: Antiproliferative activity against human NCI-H226 cells after 48 hrs; format: functional; details: NCI-H226, 48 h; how it was run: as §2
NCI-H23 = assay: Antiproliferative activity against human NCI-H23 cells after 48 hrs; format: functional; details: NCI-H23, 48 h; how it was run: as §2
NCI-H322M = assay: Antiproliferative activity against human NCI-H322M cells after 48 hrs; format: functional; how it was run: as §2
NCI-H460 = assay: Antiproliferative activity against human NCI-H460 cells after 48 hrs; format: functional; details: NCI-H460, 48 h; how it was run: as §2
COLO 205 = assay: Antiproliferative activity against human COLO205 cells after 48 hrs; format: functional; details: COLO 205, 48 h; how it was run: as §2
HCC 2998 = assay: Antiproliferative activity against human HCC2998 cells after 48 hrs; format: functional; details: HCC 2998, 48 h; how it was run: as §2
HT-29 = assay: Antiproliferative activity against human HT29 cells after 48 hrs; format: functional; details: HT-29, 48 h; how it was run: as §2
SW-620 = assay: Antiproliferative activity against human SW620 cells after 48 hrs; format: functional; details: SW-620, 48 h; how it was run: as §1
SF-268 = assay: Antiproliferative activity against human SF268 cells after 48 hrs; format: functional; details: SF-268, 48 h; how it was run: as §2
SF-295 = assay: Antiproliferative activity against human SF295 cells after 48 hrs; format: functional; details: SF-295, 48 h; how it was run: as §2
SNB-75 = assay: Antiproliferative activity against human SNB75 cells after 48 hrs; format: functional; details: SNB-75, 48 h; how it was run: as §2
MCF7 = assay: Drug level in human MCF7 cells at 10 uM per 10^6 cells after 0.5 hrs; format: ADME, cell-based; details: mcf7, 0.5 h
How it was run: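 MCF7 cells kept in RPMI 1640 with 10% fetal calf serum at 37 °C, 5% CO2, then treated with 10 μM analog. Intracellular analog measured over time by HPLC-MS in positive-ion MRM mode. Quantified against calibration curves made by spiking an artificial matrix with standards plus internal standard, using analyte/IS peak-area ratios and linear regression. Reported as pmol per 1×10^6 cells.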

CCRF-CEM = assay: Antiproliferative activity against human CCRF-CEM cells after 48 hrs; format: functional; how it was run: as §2
[2] = Antiproliferative activity against human […] cells after 48 hrs; format: functional; how it was run: as §2
[3] = read-out: Log LC50 (the source's name) (converted)

SMILES: CCCCCCCCCCCCCCN[C@H](CO)[C@H](O)c1ccc([N+](=O)[O-])cc1.Cl
- GI50 (U-251): 1.86 µM
- TGI (U-251; read-out: Log TGI (converted)): 3.47 µM
- GI50 (SK-MEL-5): 2.45 µM
- CC50 (SK-MEL-5; [3]): > 100 µM
- TGI (SK-MEL-5; read-out: Log TGI (converted)): 7.08 µM
- GI50 (IGROV-1): 1.91 µM
- TGI (IGROV-1; read-out: Log TGI (converted)): 3.63 µM
- GI50 (SK-OV-3): 8.91 µM
- CC50 (SK-OV-3; [3]): 79.4 µM
- TGI (SK-OV-3; read-out: Log TGI (converted)): 27.5 µM
- GI50 (786-0): 1.62 µM
- CC50 (786-0; [3]): 5.75 µM
- TGI (786-0; read-out: Log TGI (converted)): 3.09 µM
- GI50 (CAKI-1): 7.59 µM
- CC50 (CAKI-1; [3]): 67.6 µM
- TGI (CAKI-1; read-out: Log TGI (converted)): 24 µM
- GI50 (SN12C): 2.19 µM
- LC50 (50% net cell kill) (SN12C): > 100 µM
- TGI (SN12C; read-out: Log TGI (converted)): 4.79 µM
- GI50 (TK-10): 10.5 µM
- CC50 (TK-10; [3]): 66.1 µM
- TGI (TK-10; read-out: Log TGI (converted)): 26.3 µM
- GI50 (UO-31): 4.27 µM
- LC50 (UO-31): 87.1 µM
- TGI (UO-31; read-out: Log TGI (converted)): 18.6 µM
- GI50 (PC-3): 1.74 µM
- TGI (PC-3; read-out: Log TGI (converted)): 3.16 µM
- GI50 (DU-145): 1.55 µM
- CC50 (DU-145; [3]): 5.37 µM
- TGI (DU-145; read-out: Log TGI (converted)): 2.88 µM
- GI50 [1]: 2.04 µM
- LC50 [1]: 8.91 µM
- TGI ([1]; read-out: Log TGI (converted)): 4.27 µM
- GI50 (Hs-578T): 2.09 µM
- LC50 (Hs-578T): 100 µM
- TGI (Hs-578T; read-out: Log TGI (converted)): 5.25 µM
- GI50 (BT-549): 1.51 µM
- LC50 (BT-549): 5.62 µM
- TGI (BT-549; read-out: Log TGI (converted)): 2.88 µM
- GI50 (T47D): 3.8 µM
- CC50 (T47D; [3]): 87.1 µM
- TGI (T47D; read-out: Log TGI (converted)): 14.1 µM
- GI50 (HOP-62): 1.91 µM
- CC50 (HOP-62; [3]): 6.31 µM
- TGI (HOP-62; read-out: Log TGI (converted)): 3.47 µM
- GI50 (NCI-H226): 10.5 µM
- CC50 (NCI-H226; [3]): 100 µM
- TGI (NCI-H226; read-out: Log TGI (converted)): 34.7 µM
- GI50 (NCI-H23): 14.5 µM
- CC50 (NCI-H23; [3]): 83.2 µM
- TGI (NCI-H23; read-out: Log TGI (converted)): 34.7 µM
- GI50 (NCI-H322M): 4.79 µM
- CC50 (NCI-H322M; [3]): 42.7 µM
- TGI (NCI-H322M; read-out: Log TGI (converted)): 14.8 µM
- GI50 (NCI-H460): 1.91 µM
- TGI (NCI-H460; read-out: Log TGI (converted)): 3.55 µM
- GI50 (COLO 205): 1.78 µM
- TGI (COLO 205; read-out: Log TGI (converted)): 3.55 µM
- GI50 (HCC 2998): 2.4 µM
- CC50 (HCC 2998; [3]): 29.5 µM
- TGI (HCC 2998; read-out: Log TGI (converted)): 5.62 µM
- GI50 (HT-29): 1.86 µM
- TGI (HT-29; read-out: Log TGI (converted)): 3.47 µM
- GI50 (SW-620): 2 µM
- LC50 (concentration killing 50% of cells) (SW-620): 100 µM
- TGI (SW-620; read-out: Log TGI (converted)): 4.68 µM
- GI50 (SF-268): 2.09 µM
- LC50 (SF-268): > 100 µM
- TGI (SF-268; read-out: Log TGI (converted)): 4.9 µM
- GI50 (SF-295): 2.24 µM
- LC50 (SF-295): 9.77 µM
- TGI (SF-295; read-out: Log TGI (converted)): 4.68 µM
- GI50 (SNB-75): 3.98 µM
- CC50 (SNB-75; [3]): 60.3 µM
- TGI (SNB-75; read-out: Log TGI (converted)): 26.9 µM
- Drug uptake (MCF7): 3600 pmol
- GI50 (CCRF-CEM): 2 µM
- TGI (CCRF-CEM; read-out: Log TGI (converted)): 3.98 µM
- GI50 [2]: 2 µM
- LC50 [2]: 8.91 µM
- TGI ([2]; read-out: Log TGI (converted)): 4.27 µM
